Measured values reported in ChEMBL document CHEMBL2034930, “Alkylidene branched lupane derivatives: synthesis and antitumor activity” (Eur J Med Chem, 2012).
Calls of active or inactive are those of the source. No cut-off for these calls is given here.

What was measured:
DLD-1 = experiment: Cytotoxicity against human DLD1 cells after 96 hrs by SRB assay; format: functional, cell-based
Summary of the method: (§1)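 Cells exposed to test compounds for 96 h, then viable cells measured by sulforhodamine B staining as a percentage of untreated controls. IC50 read from dose-response curves, averaged over at least three independent experiments. Compounds tested free and also encapsulated in soybean-lecithin liposomes extruded through a 100 nm polycarbonate membrane (hydrodynamic diameter 70-120 nm, Z-average 105 nm, encapsulation >96% by HPLC).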

NIH3T3 = experiment: Cytotoxicity against mouse NIH/3T3 cells after 96 hrs by SRB assay; format: cell-based; conditions: NIH3T3, 96 h; summary of the method: as §1
A549 [1] = experiment: Induction of apoptosis in human A549 cells at 0.8 uM by acridine orange/ethidium bromide staining; format: functional, cell-based
8505C = experiment: Cytotoxicity against human 8505C cells after 96 hrs by SRB assay; format: functional, cell-based; summary of the method: as §1
A549 [2] = experiment: Cytotoxicity against human A549 cells after 96 hrs by SRB assay; format: functional, cell-based; summary of the method: as §1
HCT-116 = experiment: Cytotoxicity against human HCT116 cells after 96 hrs by SRB assay; format: functional, cell-based; summary of the method: as §1
SW-1736 = experiment: Cytotoxicity against human SW1736 cells after 96 hrs by SRB assay; format: functional, cell-based; summary of the method: as §1
[3] = Solubility of the compound in water; format: physicochemical; conditions: buffer
SW480 [4] = experiment: Induction of apoptosis in human SW480 cells assessed as DNA laddering at IC90 concentration after 24 hrs
SW480 [5] = experiment: Cytotoxicity against human SW480 cells after 96 hrs by SRB assay; format: functional, cell-based; summary of the method: as §1
MCF7 = experiment: Cytotoxicity against human MCF7 cells after 96 hrs by SRB assay; format: functional, cell-based; summary of the method: as §1
FaDu = experiment: Cytotoxicity against human FADU cells after 96 hrs by SRB assay; format: functional, cell-based; summary of the method: as §1
HT-29 = experiment: Cytotoxicity against human HT-29 cells after 96 hrs by SRB assay; format: functional, cell-based; summary of the method: as §1
[6] = Cytotoxicity against human 518A2 cells after 96 hrs by SRB assay; format: functional, cell-based; summary of the method: as §1
A2780 = experiment: Cytotoxicity against human A2780 cells after 96 hrs by SRB assay; format: functional, cell-based; summary of the method: as §1
[7] = Cytotoxicity against human Lipo cells after 96 hrs by SRB assay; format: functional, cell-based; summary of the method: as §1
HCT-8 = experiment: Cytotoxicity against human HCT8 cells after 96 hrs by SRB assay; format: functional, cell-based; summary of the method: as §1
[8] = Cytotoxicity against human A253 cells after 96 hrs by SRB assay; format: functional, cell-based; summary of the method: as §1
A-431 = experiment: Cytotoxicity against human A431 cells after 96 hrs by SRB assay; format: functional, cell-based; summary of the method: as §1
[9] = Chemical stability of the compound; format: physicochemical
SW480 [10] = experiment: Induction of apoptosis in human SW480 cells assessed as DNA laddering at 6 uM after 24 hrs; format: functional, cell-based
[11] = Homo sapiens, DLD-1, 96 h, read-out: IC50
[12] = Homo sapiens, 8505C, 96 h, read-out: IC50
[13] = Homo sapiens, A549, 96 h, read-out: IC50
[14] = Homo sapiens, HCT-116, 96 h, read-out: IC50
[15] = Homo sapiens, SW-1736, 96 h, read-out: IC50
[16] = Homo sapiens, SW480, 96 h, read-out: IC50
[17] = Homo sapiens, MCF7, 96 h, read-out: IC50
[18] = Homo sapiens, FaDu, 96 h, read-out: IC50
[19] = Homo sapiens, HT-29, 96 h, read-out: IC50
[20] = Homo sapiens, 518A2, 96 h, read-out: IC50
[21] = Homo sapiens, A2780, 96 h, read-out: IC50
[22] = Homo sapiens, Lipo, 96 h, read-out: IC50
[23] = Homo sapiens, HCT-8, 96 h, read-out: IC50
[24] = Homo sapiens, A253, 96 h, read-out: IC50
[25] = Homo sapiens, A-431, 96 h, read-out: IC50

SMILES | solubility [3] | IC50 (DLD-1; [11]) [nM] | IC50 (NIH3T3) [nM] | IC50 (8505C; [12]) [nM] | IC50 (A549 [2]; [13]) [nM] | IC50 (HCT-116; [14]) [nM] | IC50 (SW-1736; [15]) [nM] | IC50 (SW480 [5]; [16]) [nM] | IC50 (MCF7; [17]) [nM] | IC50 (FaDu; [18]) [nM] | IC50 (HT-29; [19]) [nM] | IC50 [6, 20] [nM] | IC50 (A2780; [21]) [nM] | IC50 [7, 22] [nM] | IC50 (HCT-8; [23]) [nM] | IC50 [8, 24] [nM] | IC50 (A-431; [25]) [nM] | other results
C=C1C[C@]2(C)[C@H]3CC[C@@H]4[C@H]5[C@H](C(=C)C)CC[C@]5(C(=O)O)CC[C@@]4(C)[C@]3(C)CC[C@H]2C(C)(C)C1=O | Insoluble | 400 | 800 | 600 | 600 | 200 | 400 | 400 | 300 | 500 | 400 | 500 | 600 | 600 | 200 | 400 | 200 | Activity (A549 [1]): Active; Activity (SW480 [4]): Active
C=C1C[C@]2(C)[C@H]3CC[C@@H]4[C@H]5[C@H](C(=C)C)CC[C@]5(C(=O)N5CCSCC5)CC[C@@]4(C)[C@]3(C)CC[C@H]2C(C)(C)C1=O | Insoluble | 1500 | 1900 | 1500 | 1500 | 1300 | 1500 | 1500 | 1400 | 1600 | 1600 | 1500 | 1000 | 1500 | 1500 | 1400 | 1400 | –
C=C(C)[C@@H]1CC[C@]2(CO)CC[C@]3(C)[C@H](CC[C@@H]4[C@@]5(C)CC[C@H](O)C(C)(C)[C@@H]5CC[C@]43C)[C@@H]12 [BETULIN] | Insoluble | – | – | – | – | – | – | – | – | – | – | – | – | – | – | – | – | –
C=C(C)[C@@H]1CC[C@]2(C(=O)O)CC[C@]3(C)[C@H](CC[C@@H]4[C@@]5(C)CCC(=O)C(C)(C)[C@@H]5CC[C@]43C)[C@@H]12 [BETUNOLIC ACID] | Insoluble | – | – | – | – | – | – | – | – | – | – | – | – | – | – | – | – | –
C=C1C[C@]2(C)[C@H]3CC[C@@H]4[C@H]5[C@H](C(=C)C)CC[C@]5(C=O)CC[C@@]4(C)[C@]3(C)CC[C@H]2C(C)(C)C1=O | Insoluble | 3700 | 4700 | 1300 | 1800 | 3200 | 2100 | 2700 | 2100 | 5100 | 7100 | 3800 | 1300 | 2700 | 7100 | 1000 | 3000 | –
C=C(C)[C@@H]1CC[C@]2(C(=O)OC)CC[C@]3(C)[C@H](CC[C@@H]4[C@@]5(C)CCC(=O)C(C)(C)[C@@H]5CC[C@]43C)[C@@H]12 [METHYL BETULONATE] | Insoluble | – | – | – | – | – | – | – | – | – | – | – | – | – | – | – | – | –
C=C(C)[C@@H]1CC[C@]2(C=O)CC[C@]3(C)[C@H](CC[C@@H]4[C@@]5(C)CCC(=O)C(C)(C)[C@@H]5CC[C@]43C)[C@@H]12 [BETULONAL] | Insoluble | – | – | – | – | – | – | – | – | – | – | – | – | – | – | – | – | –

The next lines start with results.

solubility [3] | SMILES | IC50 (DLD-1; [11]) [nM] | IC50 (NIH3T3) [nM] | IC50 (8505C; [12]) [nM] | IC50 (A549 [2]; [13]) [nM] | IC50 (HCT-116; [14]) [nM] | IC50 (SW-1736; [15]) [nM] | IC50 (SW480 [5]; [16]) [nM] | IC50 (MCF7; [17]) [nM] | IC50 (FaDu; [18]) [nM] | IC50 (HT-29; [19]) [nM] | IC50 [6, 20] [nM] | IC50 (A2780; [21]) [nM] | IC50 [7, 22] [nM] | IC50 (HCT-8; [23]) [nM] | IC50 [8, 24] [nM] | IC50 (A-431; [25]) [nM] | other results
Insoluble | C=C(C)[C@@H]1CC[C@]2(C(=O)OC)CC[C@]3(C)[C@H](CC[C@@H]4[C@@]5(C)C[C@@]6(CCN=N6)C(=O)C(C)(C)[C@@H]5CC[C@]43C)[C@@H]12 | – | – | – | – | – | – | – | – | – | – | – | – | – | – | – | – | IC50 (DLD-1; dld-1): > 30000 nM; IC50 (8505C; 8505c): > 30000 nM; IC50 (A549 [2]; a549): > 30000 nM; IC50 (HCT-116; hct-116): > 30 µmol; IC50 (SW-1736; sw-1736): > 30 µmol; IC50 (SW480 [5]; sw480): > 30 µmol; IC50 (MCF7; mcf7): > 30 µmol; IC50 (FaDu; fadu): > 30000 nM; IC50 (HT-29; ht-29): > 30 µmol; IC50 ([6]; 518a2): > 30000 nM; IC50 (A2780; a2780): > 30000 nM; IC50 ([7]; lipo): > 30 µmol; IC50 (HCT-8; hct-8): > 30 µmol; IC50 ([8]; a253): > 30000 nM; IC50 (A-431; a-431): > 30000 nM
Insoluble | C=C(C)[C@@H]1CC[C@]2(C(=O)OC)CC[C@]3(C)[C@H](CC[C@@H]4[C@@]5(C)C[C@@H](CC[N+](=O)[O-])C(=O)C(C)(C)[C@@H]5CC[C@]43C)[C@@H]12 | – | – | – | – | – | – | – | – | – | – | – | – | – | – | – | – | –
Insoluble | C=C(C)[C@@H]1CC[C@]2(C(=O)OC)CC[C@]3(C)[C@H](CC[C@@H]4[C@@]5(C)C[C@@H](CN(C)C)C(=O)C(C)(C)[C@@H]5CC[C@]43C)[C@@H]12 | – | – | – | – | – | – | – | – | – | – | – | – | – | – | – | – | Stability [9]: Unstable
Insoluble | C=C(C)[C@@H]1CC[C@]2(C(=O)OC)CC[C@]3(C)[C@H](CC[C@@H]4[C@@]5(C)C[C@@H](CS(=O)(=O)CCO)C(=O)C(C)(C)[C@@H]5CC[C@]43C)[C@@H]12 | 4400 | 3200 | 3400 | 3300 | 2800 | 3300 | 2600 | 2600 | 3800 | 2500 | 2600 | 2600 | 2700 | 4000 | 2500 | 2800 | –
Insoluble | C=C/C=C1/C[C@]2(C)[C@H]3CC[C@@H]4[C@H]5[C@H](C(=C)C)CC[C@]5(C(=O)OC)CC[C@@]4(C)[C@]3(C)CC[C@H]2C(C)(C)C1=O | 14200 | 13100 | 11300 | 13000 | 14600 | 15000 | 10500 | 11200 | 17000 | 10900 | 11500 | 11200 | 11600 | 14000 | 10400 | 13000 | –
Insoluble | C=C(C)[C@@H]1CC[C@]2(C(=O)OC)CC[C@]3(C)[C@H](CC[C@@H]4[C@@]5(C)C/C(=C\C)C(=O)C(C)(C)[C@@H]5CC[C@]43C)[C@@H]12 | > 30000 | 29100 | 26400 | > 30000 | 24000 | 21900 | 16000 | 27200 | 22400 | > 30000 | > 30000 | 16100 | 27800 | 17200 | 21600 | 26400 | –
Insoluble | C=C(C)[C@@H]1CC[C@]2(C(=O)OC)CC[C@]3(C)[C@H](CC[C@@H]4[C@@]5(C)C[C@@H](CSCCO)C(=O)C(C)(C)[C@@H]5CC[C@]43C)[C@@H]12 | 2500 | 2100 | 2300 | 2100 | 1900 | 2100 | 1500 | 1500 | 2500 | 1400 | 1500 | 1600 | 1800 | 2500 | 1500 | 1700 | Activity (SW480 [10]): Active; Activity (A549 [1]): Active
Insoluble | C=C1C[C@]2(C)[C@H]3CC[C@@H]4[C@H]5[C@H](C(=C)C)CC[C@]5(C(=O)OC)CC[C@@]4(C)[C@]3(C)CC[C@H]2C(C)(C)C1=O | 6400 | 4900 | 5000 | 5100 | 4500 | 4900 | 4500 | 4400 | 7700 | 5900 | 4200 | 5100 | 4600 | 9000 | 4000 | 4900 | Activity (SW480 [10]): Active; Activity (A549 [1]): Active
